Source: ChEMBL document CHEMBL2331469, “Discovery and Preliminary SAR of Arylpiperazines as Novel, Brainpenetrant Antiprion Compounds” (ACS Med Chem Lett, 2013)

Tests used:
[1] = (§1) AUC (0 to 6 hrs) in wild type FVB mouse brain at 10 mg/kg, po by LC-MS analysis; format: ADME, organism-based; set-up: time < 6 hr, dose 10 mg/kg, route oral; conditions: FVB, brain
Liver microsomes = assay: Metabolic stability in human liver microsomes assessed as half life by LC-MS analysis; format: ADME, Microsome
Liver = assay: Metabolic stability in mouse liver microsomes assessed as half life by LC-MS analysis; format: ADME, Microsome
[2] = Cytotoxicity against mouse ScN2a-cl3 cells assessed as cell viability after 5 days by calcein cell viability assay; format: cell-based; conditions: n2a-cl3, 120 h, read-out: LC50 (the source's name)
In short: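 Viability of RML prion-infected ScN2a-cl3 cells was read with the fluorescent probe calcein-AM. It was run alongside each PrPSc ELISA EC50 measurement to rule out cytotoxicity, and LC50 was derived from 3 tests.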

[3] = Cmax in wild type FVB mouse brain at 10 mg/kg, po by LC-MS analysis; format: ADME, organism-based; set-up: dose 10 mg/kg, route oral
[4] = (§2) Cmax in wild type FVB mouse plasma at 10 mg/kg, po by LC-MS analysis; format: ADME, organism-based; set-up: dose 10 mg/kg, route oral; conditions: FVB, plasma
[5] = AUC (0 to 6 hrs) in wild type FVB mouse plasma at 10 mg/kg, po by LC-MS analysis; format: ADME, organism-based; set-up: time < 6 hr, dose 10 mg/kg, route oral
[6] = Antiprion activity against sheep RML prion protein-infected in mouse ScN2a-cl3 cells assessed as reduction of PrPSc level after 5 days by ELISA; format: cell-based; conditions: Ovis aries, N2a-cl3, 120 h
In short: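 RML prion-infected murine neuroblastoma ScN2a-cl3 cells. PrPSc levels were measured by ELISA, and EC50 was derived from 3 tests. Cell viability was run alongside each EC50 measurement in the same cells using calcein-AM fluorescence, to exclude cytotoxicity.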

N2a-cl3 = assay: Antiprion activity against sheep RML prion protein-infected in mouse ScN2a-cl3 cells assessed as reduction of PrPSc level after 5 days by ELISA relative to control; format: cell-based; set-up: concentration or dose not given beside the values; conditions: Ovis aries, dose or concentration not given here
Brain = assay: as §1; format: ADME, organism-based; set-up: time < 6 hr, dose 10 mg/kg, route oral; conditions: in vivo, 6 h
Plasma = assay: as §2; format: ADME, organism-based; set-up: dose 10 mg/kg, route oral; conditions: in vivo

| Compound | EC50 [6] [µM] | inhibition (N2a-cl3) [%] | further results |
| --- | --- | --- | --- |
| COc1ccc(CN2CCN(c3ccc(-c4nc5ccccc5o4)cc3)CC2)cn1 | 1.1 |  | AUC(0-t) at 6 h [1]: 3 µM·h; t1/2 (Liver microsomes): > 60 min; t1/2 (Liver): 25.2 min; CC50 [2]: > 10 µM; Cmax [3]: 1600 nM; Cmax [4]: 700 nM; AUC(0-t) at 6 h [5]: 1.1 µM·h |
| COc1ccc(N2CCN(Cc3cccnc3)CC2)cc1 | > 32 | 10 |  |
| Clc1cccc(N2CCN(Cc3ccco3)CC2)c1 |  | 6 |  |
| Clc1cccc(N2CCN(Cc3cc(Br)cs3)CC2)c1 |  | 34 |  |
| COc1ccc(N2CCN(Cc3cccs3)CC2)cc1 |  | 16 |  |
| c1cncc(CN2CCN(c3ccc(-c4ncco4)cc3)CC2)c1 | > 10 |  | CC50 [2]: > 10 µM |
| Fc1ccc(N2CCN(Cc3ccccc3)CC2)cc1 |  | 7 |  |
| CC(=O)c1ccc(N2CCN(Cc3sccc3C)CC2)cc1 |  | 78 |  |
| Clc1cccc(N2CCN(Cc3ccccc3)CC2)c1 |  | 7 |  |
| CC(=O)c1ccc(N2CCN(Cc3ccccc3)CC2)cc1 | 0.71 | 94 |  |
| COc1ccc(N2CCN(Cc3ccccc3)CC2)cc1 |  | 7 |  |
| Clc1ccc(N2CCN(Cc3ccco3)CC2)cc1 |  | 13 |  |
| Clc1ccc(N2CCN(Cc3cccnc3)CC2)cc1 |  | 0 |  |
| Cc1ccc(CN2CCN(c3ccc(-c4nc5ccccc5o4)cc3)CC2)o1 | 3.3 |  | CC50 [2]: > 10 µM |
| CC(=O)c1ccc(N2CCN(Cc3ccc(C)o3)CC2)cc1 | 4.62 | 78 |  |
| COc1ccc(N2CCN(Cc3ccc(Br)o3)CC2)cc1 |  | 6 |  |
| Cc1ccc(CN2CCN(c3ccc(-c4nc5ccccc5o4)cc3)CC2)cn1 | > 10 |  | CC50 [2]: > 10 µM |
| c1csc(CN2CCN(c3ccc(-c4nc5ccccc5o4)cc3)CC2)c1 | 4.2 |  | CC50 [2]: > 10 µM |

| Compound | EC50 [6] [µM] | inhibition (N2a-cl3) [%] | further results |
| --- | --- | --- | --- |
| c1ccc(CN2CCN(c3ccccc3)CC2)cc1 |  | 5 |  |
| CC(=O)c1ccc(N2CCN(Cc3cccnc3)CC2)cc1 |  | 73 |  |
| c1csc(CN2CCN(c3ccc(-c4ncco4)cc3)CC2)c1 | > 10 |  | CC50 [2]: > 10 µM |
| Fc1ccc(CN2CCN(c3ccc(-c4nc5ccccc5o4)cc3)CC2)cn1 | 0.4 |  | AUC (Brain): 1.3 µM·h; t1/2 (Liver microsomes): 43.6 min; t1/2 (Liver): 7.3 min; CC50 [2]: > 10 µM; Cmax [3]: 400 nM; AUC(0-t) at 6 h [5]: 1.2 µM·h |
| c1cncc(CN2CCN(c3ccc(-c4nc5ccccc5s4)cc3)CC2)c1 | 0.4 |  | AUC (Brain): 14.4 µM·h; t1/2 (Liver microsomes): 34.3 min; t1/2 (Liver): 17.3 min; CC50 [2]: > 10 µM; Cmax [3]: 3000 nM; Cmax (Plasma): 600 nM; AUC(0-t) at 6 h [5]: 2.7 µM·h |
| Fc1ccccc1N1CCN(Cc2cccnc2)CC1 | > 32 |  |  |
| CC(=O)c1ccc(N2CCN(Cc3cccs3)CC2)cc1 | 1.95 | 91 |  |
| Clc1ccc(N2CCN(Cc3ccccc3)CC2)cc1 |  | 6 |  |
| Fc1ccc(N2CCN(Cc3cccnc3)CC2)cc1 | > 32 | 27 |  |
| Cc1ccc(CN2CCN(c3ccc(-c4ncco4)cc3)CC2)o1 | > 10 |  | CC50 [2]: > 10 µM |
| CC(=O)c1ccc(N2CCN(Cc3ccco3)CC2)cc1 |  | 96 |  |
| COc1cccc(N2CCN(Cc3cccnc3)CC2)c1 | > 32 |  |  |
| COc1ccccc1N1CCN(Cc2cccnc2)CC1 | > 32 |  |  |
| Clc1ccc(N2CCN(Cc3ccc(Br)s3)CC2)cc1 |  | 12 |  |
| Clc1cccc(N2CCN(Cc3cccnc3)CC2)c1 | > 32 | 4 |  |
| c1cncc(CN2CCN(c3ccc(-c4nc5ccccc5o4)cc3)CC2)c1 | 0.3 |  | AUC (Brain): 14.2 µM·h; t1/2 (Liver microsomes): 50.2 min; t1/2 (Liver): 9.2 min; CC50 [2]: > 10 µM; Cmax [3]: 3600 nM; Cmax [4]: 900 nM; AUC(0-t) at 6 h [5]: 4.2 µM·h |
| c1ccc(N2CCN(Cc3cccnc3)CC2)cc1 |  | 4 |  |
